≈ marks a conversion by molar mass, not a printed value.
What was measured:
[1] = Solubility of the compound in simulated intestinal fluid; assay type: physicochemical
[2] = Solubility of the compound in 0.01 M aqueous HCl; assay type: physicochemical
[3] = biological target: T1, Sphingosine 1-phosphate receptor 1 (Homo sapiens, UniProt P21453); test: Agonist activity at human S1P1 expressed in U2OS cells coexpressing eGFP assessed as receptor internalization after 1 hr by microscopic analysis relative to 1-(4-(6-benzylbenzofuran-2-yl)-3-fluorobenzyl)azetidine-3-carboxylic acid; assay type: functional, cell-based
Method in brief: (§1)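 Human S1P1–eGFP fusion protein expressed in U2OS cells; agonism read as receptor internalization; EC50 derived, efficacy expressed relative to 1-(4-(6-benzylbenzofuran-2-yl)-3-fluorobenzyl)azetidine-3-carboxylic acid at 1.0 μM.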

[4] = biological target: T1, Sphingosine 1-phosphate receptor 1; test: Agonist activity at human S1P1 expressed in U2OS cells coexpressing eGFP assessed as receptor internalization after 1 hr by microscopic analysis; assay type: functional, cell-based; method in brief: as §1
[5] = Apparent permeability across pig LLC-PK1 cells; assay type: ADME, cell-based, Sus scrofa
Method in brief: (§2)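 Permeability across porcine proximal tubule LLC-PK1 cell monolayers; apparent permeability (Papp) and efflux ratio determined.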

[6] = test system: Rattus norvegicus; test: Immunosuppressive activity in Lewis rat assessed as change in peripheral lymphocyte count at 1 mg/kg, po after 24 hrs relative to vehicle treated control; assay type: functional
Method in brief: (§3)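 Female Lewis rats (N = 5/group) given one oral dose of 1 mg/kg (20% captisol, 1% HPMC, 1% pluronic F68, pH 2.1 with MSA); blood lymphocyte count and total plasma compound measured at 24 h; POC vs vehicle, ANOVA/Dunnett's test.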

[7] = Solubility of the compound in phosphate buffer saline at pH 7.4; assay type: physicochemical; details: phosphate buffered saline
[8] = Intrinsic clearance in rat liver microsomes after 30 mins; assay type: ADME, Microsome; details: read-out: CLH
[9] = Plasma concentration in Lewis rat at 1 mg/kg, po at 24 hrs; assay type: ADME, organism-based; design: dose 1 mg/kg, route oral; details: Lewis, plasma; method in brief: as §3
[10] = Efflux ratio of apparent permeability across pig LLC-PK1 cells; assay type: ADME, cell-based, Sus scrofa; method in brief: as §2

T1 sequence (P21453 whole entry, the tested form may be a part): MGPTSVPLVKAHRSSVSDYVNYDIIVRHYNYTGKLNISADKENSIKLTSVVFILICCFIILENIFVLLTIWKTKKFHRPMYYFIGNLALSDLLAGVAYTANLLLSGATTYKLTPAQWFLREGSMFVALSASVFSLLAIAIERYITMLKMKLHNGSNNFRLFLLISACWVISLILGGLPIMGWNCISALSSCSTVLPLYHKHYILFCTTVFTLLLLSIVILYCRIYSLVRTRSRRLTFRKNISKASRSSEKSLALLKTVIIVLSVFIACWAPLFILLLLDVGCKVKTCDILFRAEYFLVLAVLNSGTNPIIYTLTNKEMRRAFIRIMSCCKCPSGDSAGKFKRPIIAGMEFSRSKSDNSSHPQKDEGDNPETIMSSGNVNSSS

SMILES | solubility [1] [µg/mL] | solubility [2] [µg/mL] | Efficacy [3] [%] | EC50 [4] [nM] | Papp [5] [×10⁻⁶ cm/s] | solubility [7] [µg/mL] | microsomal CLint [8] [µL/min/mg] | concentration at 24 h [9] [ng/mL] | efflux ratio [10] | Activity [6] [%]
COc1ccccc1C(=O)NC(=O)Nc1ccc(N2CCCCC2)c(C(F)(F)F)c1 | 4.1 (≈ 9.73 µM) | 3 (≈ 7.12 µM) | 120 | 13 | < 1 | < 1 | 26 |  |  | 
COc1ccccc1C(=O)NC(=O)Nc1ccc(N2CCCCC2)c(Cl)c1 | 8.5 (≈ 21.9 µM) | 3.6 (≈ 9.28 µM) | 120 | 230 | < 1 | < 1 | 36 |  |  | 
COc1ccccc1C(=O)NC(=O)Nc1ccc(OCC(F)(F)F)c(C(F)(F)F)c1 | 2.2 (≈ 5.04 µM) | < 1 | 83 | 6.8 | < 1 | < 1 | 25 | 1 |  | 4

More lines, main results first:

solubility [1] [µg/mL] | solubility [2] [µg/mL] | Efficacy [3] [%] | EC50 [4] [nM] | Papp [5] [×10⁻⁶ cm/s] | solubility [7] [µg/mL] | microsomal CLint [8] [µL/min/mg] | concentration at 24 h [9] [ng/mL] | efflux ratio [10] | SMILES | Activity [6] [%]
23 (≈ 55.5 µM) | < 1 | 110 | 68 | < 1 | < 1 | 15 | 4.9 |  | COc1ccccc1C(=O)NC(=O)Nc1ccc(-c2ccccc2)c(C(F)(F)F)c1 | -20
12 (≈ 28.5 µM) | 1.1 (≈ 2.61 µM) | 130 | 38 | 12 | < 1 | 33 | 1 | 1.4 | COc1ccccc1C(=O)NC(=O)Nc1ccc(-c2nccs2)c(C(F)(F)F)c1 | -18

Reference: ChEMBL document CHEMBL2016555, “4-Methoxy-N-[2-(trifluoromethyl)biphenyl-4-ylcarbamoyl]nicotinamide: A Potent and Selective Agonist of S1P1” (ACS Med Chem Lett, 2011)
